Assay outcomes (PubChem)
HCV NS3 hel inh: HCV NS3 helicase inhibition; 290,000 compounds, 0.56% hits; inhibition, % at 10.9 µM; NS3 helicase DNA unwinding, Cy5 molecular beacon fluorescence;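 active = inhibition above the mean of all tested compounds plus 3 SD, set per campaign, cut at about 35% in these data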;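 also: 0% = DMSO wells and 100% = thioflavine S control wells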
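System: NS3 helicase fragment of HCV / Schedule: 1 h at 25 °C / Control set: DMSO alone as 0% and 110 µM thioflavine S as 100% / Reagent: Cy5/quencher beacon DNA duplex and ATP to start / Technique: Cy5 fluorescence / Replication: singlicate / Evaluation: % inhibition of end-to-start signal ratio versus controls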
ZTA DNA inh: counter-screen for EBNA-1 inhibitors: inhibitors of Epstein-Barr virus ZTA | 320,000 compounds, 0.15% hits | inhibition, % at 11 µM | P03206 | ZTA-DNA binding, fluorescence polarization | AID 2234; in the data active = inhibition above about 33%
Target sequence (P03206 whole entry, looked up): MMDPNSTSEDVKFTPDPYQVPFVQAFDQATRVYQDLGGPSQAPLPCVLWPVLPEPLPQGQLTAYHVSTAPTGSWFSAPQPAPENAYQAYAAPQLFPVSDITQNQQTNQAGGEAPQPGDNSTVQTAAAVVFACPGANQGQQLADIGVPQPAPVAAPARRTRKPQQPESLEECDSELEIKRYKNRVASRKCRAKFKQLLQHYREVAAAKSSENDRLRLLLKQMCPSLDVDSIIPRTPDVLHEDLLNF
EBNA-1 inhibitor: blocks EBNA-1 binding to DNA; AID 1950; inhibition, % at 14.8 µM; EBNA-1 DNA binding, fluorescence polarization; 300,000 compounds, 0.34% hits; in the data active = inhibition above about 28%
FID counter: counter-screen for HCV NS3 helicase inhibitors: DNA intercalator displacement. inhibition, % at 7.9 µM. DNA fluorescent intercalator displacement, fluorescence. 290,000 compounds, 0.17% hits. AID 1845; in the data active = inhibition above about 37%;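 also: 0% = vehicle and 100% = reference compound; higher means more ethidium bromide displaced from hairpin DNA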
GPR7 antagonist: blocks human GPR7 receptor signaling; P48145; inhibition, % at 4.4 µM; GPR7-expressing cells, fluorescence antagonist assay; 290,000 compounds, 1.1% hits; in the data active = inhibition above about 16%, passing the limit was not always enough;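 also: cells stimulated with the agonist NPW; 0% = agonist with vehicle and 100% = vehicle without agonist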
Target sequence (P48145 whole entry, looked up): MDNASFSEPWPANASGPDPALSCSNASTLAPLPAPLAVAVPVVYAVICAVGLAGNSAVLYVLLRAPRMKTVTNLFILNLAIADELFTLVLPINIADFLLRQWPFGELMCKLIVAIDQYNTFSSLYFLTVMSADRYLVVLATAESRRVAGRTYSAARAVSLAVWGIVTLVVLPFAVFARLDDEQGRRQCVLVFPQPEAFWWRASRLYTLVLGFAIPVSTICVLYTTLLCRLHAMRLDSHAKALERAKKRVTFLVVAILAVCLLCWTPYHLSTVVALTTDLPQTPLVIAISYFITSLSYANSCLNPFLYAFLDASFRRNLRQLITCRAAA
* marks the source's active call; other numbers are inactive results; . = not tested or not shown. Hits are enriched below; roughly 2% of the tested compounds scored in any of these assays.

SMILES	HCV NS3 hel inh	ZTA DNA inh	EBNA-1 inhibitor	FID counter	GPR7 antagonist
O=C(NC1CC1)c1cc(-c2ccc(Br)cc2)nc2ccccc12	.	-12	.	.	.
FC(F)(F)c1cccc(NC(=S)NCc2ccccn2)c1	-1	3	-2	4	20*
COc1cccc(-n2nc(C#N)c(Cl)cc2=O)c1	-5	.	.	2	41*
Cc1cccc(N2CCN(C(=O)c3c(-c4ccccc4Cl)noc3C)CC2)c1C	-1	-17	9	-43	20
COc1ccc(CS(=O)(=O)/C(Cl)=C(/Cl)C(=O)Nc2ccc(OC)nc2)cc1	-10	-10	-4	-15	39*
CN(CCOC(=O)c1ccc2c(c1)OCCO2)Cc1ccccc1	6	12	9	-2	20*
Cc1cccc(C)c1NC(=O)C1(N2C(=O)CC2c2ccccc2)CCCCC1 (stereo unspecified)	12	-19	5	-20	18*
CC1=C(C)/C(=N\OS(=O)(=O)c2ccccc2)C=CC1=O	-5	-3	8	4	58*
CCN(CC)CCOC(=O)c1ccc(NC(=O)CCCN2C(=O)/C(=C/c3cccs3)SC2=S)cc1	-34	.	.	44*	20
CCCCN(CC)CCCNC(=O)c1cn(CC)c2ccc(S(=O)(=O)N3CCc4ccccc4C3)cc2c1=O	-65	15	-4	41*	-7
COc1ccc([C@H]2CC(=O)C=C(c3ccc(C)c([N+](=O)[O-])c3)C2)cc1	.	-33	.	.	.
C/C(CC(C)(C)C1CCCCC1)=N\NC(N)=S	10	17	12	-25	37*
CC1CCc2sc(C(=O)NNC(=S)NC3CC3)cc2C1 (stereo unspecified)	19	-5	-11	-9	13
O=C(/C=C/c1ccc(NC(=O)c2ccccc2-c2ccccc2C(=O)O)cc1)c1ccccc1	26	41*	3	-5	-8
COc1ccccc1CCNC(=O)c1cccc(S(=O)(=O)N2CCc3ccccc3C2)c1	.	2	.	.	.
O=C(O)CCCNc1cc(N2CCC3(CC2)OCCO3)c2noc3c2c1C(=O)c1ccccc1-3	37*	143*	93*	-27	-10
CC(C)(C)NC(=O)CN(Cc1ccco1)C(=O)CCC(=O)Nc1nccs1	3	-4	-5	-19	-10
C=C1C(=O)C=C2CN(C(=O)c3ccccc3)[C@@](Cc3ccc(F)cc3)(C(=O)OC)[C@@H]12	4	5	9	-16	85*
COc1ccc(/C=C2\CCc3c2nc2ccccc2c3C(=O)O)cc1OC	14	11	1	-9	-2
COc1ccc(NC(=O)c2cc(C)nn2-c2ccccc2)cc1	-6	-7	-16	-11	10
CC1CCCCN1S(=O)(=O)c1ccc(C(=O)N(CCCN(C)C)c2nc3ccc(Br)cc3s2)cc1 (stereo unspecified)	-38	0	0	38*	24
CCn1c(Cl)c(C=O)s/c1=N\S(=O)(=O)c1ccccc1	33	7	2	-4	45*
COc1ccc(NC(=S)Nc2ccc3nc(C)c(C)nc3c2)cc1	1	1	-1	-5	0
CCC(C)(C(=O)NC1CCCC1)N(C(=O)CNC(C)=O)c1ccccc1 (stereo unspecified)	0	1	-3	-3	19*
O=C(NCCc1ccccc1)C(c1cccs1)N(C(=O)CCl)c1ccc(Cl)cc1 (stereo unspecified)	1	-8	-1	-22	23*
SMILES	HCV NS3 hel inh	ZTA DNA inh	EBNA-1 inhibitor	FID counter	GPR7 antagonist
COc1cc(CNc2ccc(N3CCCC3)cc2)cc(Cl)c1OC	32	127*	111*	-5	7
CCCCC(O)(c1ccc(F)cc1)C(CN1CCOCC1)c1ccc(Cl)cc1 (stereo unspecified)	-25	-5	-1	-15	2
CC(C)(C)NS(=O)(=O)c1ccc(NC(=O)CS(=O)(=O)Cc2ccccc2)cc1	-2	-18	-4	-26	-15
COc1cc(/C=C/C(C)=O)cc(OC)c1OC	-1	-10	-1	1	-6
O=[N+]([O-])c1ccc(NC(=S)NCc2ccncc2)cc1	10	3	-7	4	-11
O=[N+]([O-])c1ccc(Oc2ccc(S(=O)(=O)Nc3ccccc3)cc2)cc1	-15	11	12	-4	58*
CCC(C)N(C)Cc1cccc(C2(O)CCN(S(=O)(=O)c3ccc(F)c(C)c3)CC2)c1 (stereo unspecified)	-27	-6	6	38*	-2
CCN(CC)c1ccc(/C=C(/C#N)c2nc3ccc(C)cc3[nH]2)c(OC(C)C)c1	-14	-7	-3	-10	38*
O=C(c1ccc(=O)[nH]c1)N(Cc1cccs1)C1(C(=O)NC2CCCC2)CCCCC1	0	12	5	-34	3
CCOC(=O)C1CCCN(C(=O)c2sc3nc(C)nc(N(CC)CC)c3c2C)C1 (stereo unspecified)	-3	7	1	-41	0
O=C(CN(c1ccccc1)S(=O)(=O)c1ccccc1)N/N=C/c1ccc(OC2CSC2)cc1	0	4	55*	-2	-8
c1ccc(N2CCN(c3nc(NCc4ccco4)c4ccccc4n3)CC2)cc1	-68	-1	3	40*	5
COc1ccc2cc1Oc1ccc(cc1)CC1c3c(cc(OC)c4c3Oc3cc5c(cc3O4)CCNC5C2)CCN1C (stereo unspecified)	-80	16	7	81*	7
O=C(COC(=O)c1cc(Br)ccc1O)Nc1ccc2c(c1)OCO2	.	2	.	.	.
Cc1cccc(OCCCc2c(C)n[nH]c2C)c1	-20	9	-2	-4	8
CCOc1ccc(-c2nnc(NC(=O)Cc3cc(OC)c(OC)c(OC)c3)o2)cc1	5	-1	0	-28	-2
COc1ccc(OC)c(N2C(=NC(=O)C3CCCCC3)SC3CS(=O)(=O)CC32)c1 (stereo unspecified)	-1	6	-10	-38	4
COCc1ccccc1C1=CC(=O)C[C@H](c2ccc(F)cc2)C1	.	10	.	.	.
O=C1c2ccccc2-c2onc3ccc(N4CCCC4)c1c23	16	.	.	47*	-5
COc1ccc(-c2cc(C(=O)NCCCN3CCOCC3)c3cc(C(C)C)ccc3n2)cc1	-86	4	16	37*	-2
CCC(=O)N1CCCc2cc(S(=O)(=O)CCC(=O)Nc3ccccc3C)ccc21	5	-6	0	-21	-7
Cc1ccc(CC(=O)Nc2cccc([N+](=O)[O-])c2)cc1	-2	15	15	8	19*
CN1C(=O)[C@@H]2C[C@@]3([C@@]45C[C@H]6C(=O)N(C)[C@@H](Cc7ccccc7)C(=O)N6[C@@H]4Nc4ccccc45)c4ccccc4N[C@H]3N2C(=O)[C@@H]1Cc1ccccc1	.	-9	7	.	.
Cc1nnc(SCC(=O)N2CCc3ccccc32)s1	-6	4	11	-3	16*
Cc1ccccc1NC(=S)N(Cc1cccs1)C1CCCCC1	11	4	5	22	-22
Cc1sc(NC(=O)C2CCCCC2C(=O)O)c(C(N)=O)c1-c1ccc(C(C)(C)C)cc1 (stereo unspecified)	20	-4	7	-13	-1
